# KCNK9 inh: blocks the human KCNK9 two-pore domain potassium channel; Q9NPC2; HEK293 KCNK9, FluxOR thallium flux fluorescence; hits give low values; B-score at 10 µM; actives 1.2% (n = 310,000); AID 488922;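 active = ratio B-score over 3 SD below the library mean, with starting fluorescence within 5 SD of its mean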;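 note: negative B-score means less thallium flux so channel inhibition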
# KCNQ1 act: potentiators or activators of human KCNQ1 potassium channel | actives 0.35% (n = 310,000) | CHO-K1 KCNQ1, thallium flux FluxOR fluorescence; hits give high values | AID 2648 | B-score at 10 µM;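 active = fluorescence ratio B-score, a plate-corrected score, at least three library SD, with initial intensity B-score within 5 SD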
#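 Assay system: CHO-K1 cells stably expressing KCNQ1. Medium: assay buffer for compound exposure, DMSO matched across wells. Timing: 37 °C overnight plating, 90-min dark dye load, 20-min compound pretreatment. Signal: kinetic FluxOR fluorescence, 10 s baseline plus 110 s post-stimulus.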
# hERG rescue: compounds protecting human hERG from proarrhythmic drug block | CHO-hERG, FluxOR thallium flux, dofetilide IC70 present | activation (rescue from dofetilide block), less the hit threshold, % at 10 µM | actives 0.51% (n = 310,000) | AID 1511;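 active = activation above the mean of controls blocked by dofetilide plus 5 SD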;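 note: thallium influx through hERG after potassium depolarization seen as dye fluorescence rise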
# KCNK3 block: human KCNK3 channel inhibition, primary screen | B-score at 10 µM | actives 0.84% (n = 340,000) | AID 602410 | CHO-KCNK3 thallium flux, FluxOR fluorescence; hits give low values;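 active = B-score under library mean minus 4 SD, starting fluorescence ratio at most library mean plus 5 SD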;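 note: more negative B-score means stronger inhibition of thallium flux through KCNK3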
# Kir21 inh: Kir2.1 (mouse) channel inhibition; P35561; HEK293-Kir2.1, FluxOR thallium flux fluorescence; hits give low values; B-score at 10 µM; actives 0.85% (n = 310,000); AID 1672;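 active = fluorescence ratio B-score at or below minus 3 SD of library scores, with starting-brightness B-score within 2 SD, cut at about -4.2 in these data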;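 note: channel flux triggered by added potassium and thallium sulfate stimulus; B-score of peak minus minimum fluorescence over baseline after thallium stimulus; more negative B-score means stronger Kir2.1 block with less thallium influx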
# Target sequence (P35561 whole entry, looked up): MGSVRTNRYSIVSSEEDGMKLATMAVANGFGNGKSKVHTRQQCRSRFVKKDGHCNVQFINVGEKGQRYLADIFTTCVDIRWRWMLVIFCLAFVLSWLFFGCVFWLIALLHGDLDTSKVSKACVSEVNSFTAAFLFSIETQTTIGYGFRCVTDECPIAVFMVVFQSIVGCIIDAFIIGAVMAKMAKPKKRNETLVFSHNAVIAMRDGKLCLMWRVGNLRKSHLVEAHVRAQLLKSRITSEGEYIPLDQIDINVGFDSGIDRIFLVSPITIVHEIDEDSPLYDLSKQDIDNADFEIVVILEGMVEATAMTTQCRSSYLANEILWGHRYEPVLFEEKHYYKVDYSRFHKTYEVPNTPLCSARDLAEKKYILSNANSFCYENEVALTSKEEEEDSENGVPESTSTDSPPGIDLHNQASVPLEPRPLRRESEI
# KCNQ1 inh: blocks the human KCNQ1 potassium channel | P51787 | CHO-K1 KCNQ1, FluxOR thallium flux fluorescence; hits give high values | B-score at 10 µM | actives 1.3% (n = 310,000);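 active = compounds whose thallium flux B-score, printed positive for inhibition, exceeds three library SD while starting fluorescence stays within three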;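 note: channel opened by potassium depolarization with thallium stimulus after 20 min compound exposure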
# * hit, by the source's call; i = inactive; nt = no result shown. The list is not random: actives were taken first. Their share in the collection is about 3.7%.
SMILES,KCNK9 inh,KCNQ1 act,hERG rescue,KCNK3 block,Kir21 inh,KCNQ1 inh
O=C(Oc1ccccc1C(=O)Nc1ccccc1)c1ccc(Br)c([N+](=O)[O-])c1,i,i,-16.7,i,-0.04,i
Cc1ccc(S(=O)(=O)NCC(C)n2cncn2)cc1 (configuration not stated),i,i,-1.6,i,0.61,i
O=Cc1ccc(N2N=C(c3ccccc3)CC2c2ccccc2)cc1 (configuration not stated),i,i,-14.1,i,0.08,8*
CCOC(=O)C1=C(CSc2nc(-c3ccncc3)ccc2C#N)OC(N)=C(C#N)C1c1ccc(OC)cc1 (configuration not stated),-7.88*,i,-12.0,i,-0.18,i
CCN1C(=O)C(CC(=O)Nc2ccc(OC)cc2)N(CCc2ccc(OC)cc2)C1=S (configuration not stated),i,i,-26.2,i,0,6*
O=[N+]([O-])c1ccc(O)c2ncccc12,i,i,2.0,i,-0.09,i
O=S(=O)(c1ccccc1)c1nc(-c2cccs2)oc1NCCCn1ccnc1,i,i,-18.9,i,-2.83,i
O=C(CSc1ccc(Cl)cc1)N/N=C/c1cccnc1,i,i,8.2*,i,-0.68,i
CC1CN(C(=O)/C=C/c2ccccc2Cl)CC(C)O1 (configuration not stated),i,i,-16.7,i,-1.68,i
CC(C)(C)OC(=O)NCCc1nnc(SCc2cccc(Cl)c2)o1,i,i,-11.3,i,-11.7*,i
Nc1nc(-c2ccccc2)c(-c2ccccc2)o1,i,i,-8.2,i,-0.9,i
O=C(NC1CCCCC1)N1CCC(n2cnc3ccccc32)CC1,i,i,6.2*,i,0.64,i
CCn1c(C(=O)N2CCCC(C(=O)NCCc3ccc(C)cc3)C2)cc2sccc21 (configuration not stated),nt,nt,nt,i,nt,nt
O=C(c1cc(Br)ccc1OC(F)F)N1CCN2CCCC2C1 (configuration not stated),nt,nt,nt,i,nt,nt
Cc1ccc(-c2nn(-c3cc(N4CCNCC4)ccc3[N+](=O)[O-])c(=O)c3ccccc23)cc1,i,i,-18.5,i,-4.22*,i
Cc1ccc(-n2ncc3c(=O)n(CC(=O)N4CCN(c5ccccc5F)CC4)cnc32)cc1C,i,7*,0.0,i,2.5,i
Cc1cc(-n2c(C)cc(C(=O)CSc3ncnc4ccccc34)c2C)no1,i,i,-19.1,i,0.84,6*
O=C1c2cc([N+](=O)[O-])ccc2-c2cc(Br)c(N=C(NO)C(F)(F)F)cc21,nt,nt,nt,-9.47*,nt,nt
COc1ccc(N2CC(C(=O)NNC(=O)c3ccc(Br)cc3)CC2=O)c(OC)c1 (configuration not stated),i,i,-12.0,i,-0.81,i
N#Cc1ccc(CSc2nnc(-c3ccccc3)n2Cc2ccco2)cc1,i,i,-5.7,i,-1.73,i
CCN(CC)c1nc(C(F)(F)F)nc2c1nnn2Cc1ccccc1,i,i,-6.1,i,-0.96,6*
Cc1cnnn1-c1ccc(C(=O)CCl)cc1,i,i,-24.2,i,0.47,6*
Cc1ccc(NS(=O)(=O)c2cc(C(=O)NCCSC3CCCCC3)ccc2C)cc1,i,i,-6.3,i,0.24,i
O=C(c1ccccc1)c1ccc(OCC(O)CNC2CCCc3ccccc32)cc1 (configuration not stated),i,i,-14.3,i,-6.22*,i
Cc1ccc(S(=O)(=O)N2CCN=C2SCc2cccnc2)cc1,i,i,-2.9,i,-4.81*,i
SMILES,KCNK9 inh,KCNQ1 act,hERG rescue,KCNK3 block,Kir21 inh,KCNQ1 inh
CCN(CC)S(=O)(=O)c1ccc(OC)c(NC(=O)c2cc(C)on2)c1,i,i,-7.9,i,0.49,i
Cc1cccc(OCC(=O)Oc2ccc(Cl)cc2)c1,i,i,-4.6,i,0.2,i
Cc1ccc(CNC(=O)c2cn(C)c(=O)c3c2c2ccccc2n3C)o1,i,i,-9.0,i,0.03,i
CC(C)(C)c1ccc(OC(=O)c2cccnc2)cc1,i,i,-5.6,i,-4.45*,i
CC(CCc1ccccc1)NC(=O)C1CCCN(C(=O)c2cc3sccc3n2C)C1 (configuration not stated),i,i,-0.4,i,0.35,i
CCOC(=O)C1(C(F)(F)F)N=C(c2cccnc2)OC(N2CCCCC2)=N1 (configuration not stated),i,i,-5.1,i,1.22,i
CCc1ccc(OCc2nnc(-c3ccccc3Br)o2)cc1,nt,nt,nt,-9.34*,nt,nt
Cc1ccc(CN2CCC(C(=O)Nc3cccc(-c4cccc(F)c4)c3)CC2)o1,i,i,-16.6,i,-5.14*,i
Cc1ccccc1C(=O)Nc1nc(-c2cccnc2)cs1,i,i,-7.6,i,-0.82,i
COc1ccc(CN2C(=O)c3cccnc3C2=O)cc1S(=O)(=O)N1CCOc2ccc(C)cc21,i,i,-7.4,i,2.05,i
Cc1cc(Br)c(NC(=O)C(C)Sc2nnnn2C)c(Br)c1 (configuration not stated),nt,nt,nt,i,nt,nt
CCCC1=NN(C(=O)C(=O)Nc2ccc(Br)cc2)C(O)(C(F)(F)F)C1 (configuration not stated),i,i,-9.2,i,-0.22,i
CC(=O)Oc1c(-c2ccco2)oc2ccccc2c1=O,i,8*,-0.2,i,-0.01,i
FC(F)(F)Oc1ccc(Nc2nc(N3CCOCC3)nc(N3CCOCC3)n2)cc1,i,i,-11.6,i,-0.38,i
CC(C)n1c(O)c(N=NC(=O)C2COc3ccccc3O2)c2ccccc21 (configuration not stated),i,i,23.1*,i,0.01,i
Cc1ccc(S(=O)(=O)NCc2ccc(C(=O)N3CCN(Cc4ccccc4)CC3)cc2)cc1,i,i,-3.6,-9.26*,0.17,i
O=C(COc1ccc([N+](=O)[O-])cc1)NNC(=S)NC(=O)c1ccc(Br)cc1,i,i,-6.4,i,0.38,7*
COc1ccc(C(C[N+](=O)[O-])c2c(-c3ccccc3)cc3ccccn23)cc1 (configuration not stated),i,i,-11.0,i,1.85,8*
COC(=O)CNC(=O)COC(=O)c1ccc(Cl)nc1,i,i,-6.4,i,0.39,i
COc1cc(CNCCO)cc(Br)c1OCc1ccccc1Cl,i,i,-16.8,i,-12.9*,i
CC12CCC(=O)N1C(C(=O)Nc1nc(-c3ccccc3Cl)cs1)CS2 (configuration not stated),i,i,-9.7,i,1.14,i
C=CCn1c(O)c(N=NC(=S)Nc2cccc(C)c2)c2ccccc21,i,40*,19.5*,i,-0.98,i
O=C(CN1CCN(C(=O)c2ccccc2Cl)CC1)Nc1cccc(S(=O)(=O)N2CCCC2)c1,nt,nt,nt,i,nt,nt

# Bioassay records as filed in PubChem BioAssay.
